# Laboratory results published in ChEMBL document CHEMBL1944511, “Bakuchiol derivatives as novel and potent cytotoxic agents: a report” (Eur J Med Chem, 2012).
# How the values were obtained:
# [1] = tested on: HEp-2; assay: Growth inhibition of human Hep2 cells at 20 uM after 48 hrs by sulpharhodamine B assay; format: functional; details: HEp-2, 48 h, read-out: GI
# In short: (§1)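 This is the SRB protein-stain assay on adherent cells in RPMI-1640/MEM with 10% FCS. Each compound in DMSO (vehicle <0.2%) was applied at a single fixed concentration for 48 h. Cells were fixed with TCA and stained with SRB, and the dye was solubilised in Tris and read at 570/620 nm. Percent growth inhibition is relative to vehicle-treated controls, reported as mean ± SD of three experiments run in triplicate.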
# [2] = tested on: MCF7; assay: Growth inhibition of human MCF7 cells at 5 uM after 48 hrs by sulpharhodamine B assay; format: functional; details: MCF7, 48 h, read-out: GI; in short: as §1
# [3] = tested on: MCF7; assay: Growth inhibition of human MCF7 cells at 10 uM after 48 hrs by sulpharhodamine B assay; format: functional; details: MCF7, 48 h, read-out: GI; in short: as §1
# [4] = tested on: A549; assay: Growth inhibition of human A549 cells at 5 uM after 48 hrs by sulpharhodamine B assay; format: functional; details: A549, 48 h, read-out: GI; in short: as §1
# [5] = tested on: A549; assay: Growth inhibition of human A549 cells at 30 uM after 48 hrs by sulpharhodamine B assay; format: functional; details: A549, 48 h, read-out: GI; in short: as §1
# [6] = tested on: HCT-15; assay: Growth inhibition of human HCT15 cells at 10 uM after 48 hrs by sulpharhodamine B assay; format: functional; details: HCT-15, 48 h, read-out: GI; in short: as §1
# [7] = tested on: THP-1; assay: Growth inhibition of human THP1 cells at 20 uM after 48 hrs by sulpharhodamine B assay; format: functional; details: THP-1, 48 h, read-out: GI
# In short: (§2)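 Cells grown in RPMI-1640/MEM with 10% FCS, penicillin/streptomycin, 37 °C, 5% CO2. Seeded in 96-well plates, allowed to adhere overnight, then exposed 48 h to analogs in DMSO (vehicle <0.2% in controls). TCA-fixed, stained with 0.4% SRB in 1% acetic acid, dye solubilized in 10 mM Tris base, OD 570 nm (ref 620 nm). Mean ± SD of three experiments run in triplicate.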
# [8] = tested on: PC-3; assay: Growth inhibition of human PC3 cells at 10 uM after 48 hrs by sulpharhodamine B assay; format: functional; details: PC-3, 48 h, read-out: GI; in short: as §1
# [9] = tested on: DU-145; assay: Growth inhibition of human DU145 cells at 20 uM after 48 hrs by sulpharhodamine B assay; format: functional; details: DU-145, 48 h, read-out: GI; in short: as §1
# [10] = tested on: DU-145; assay: Growth inhibition of human DU145 cells at 10 uM after 48 hrs by sulpharhodamine B assay; format: functional; details: DU-145, 48 h, read-out: GI; in short: as §1
# [11] = tested on: HL-60; assay: Induction of apoptosis in human HL60 cells assessed as loss of mitochondrial membrane potential after 24 hrs by rodamine-123 staining-based flow cytometric analysis; format: functional, cell-based
# [12] = tested on: DU-145; assay: Growth inhibition of human DU145 cells at 5 uM after 48 hrs by sulpharhodamine B assay; format: functional; details: DU-145, 48 h, read-out: GI; in short: as §1
# [13] = tested on: SF-295; assay: Cytotoxicity against human SF295 cells after 48 hrs by sulpharhodamine B assay; format: functional, cell-based; details: SF-295, 48 h
# In short: (§3)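 Cells were grown in RPMI-1640/MEM with 10% FCS and penicillin/streptomycin at 37 °C under 5% CO2, then seeded and left to adhere overnight. Analogs in DMSO (vehicle <0.2%) were added at several concentrations for 48 h. Cells were fixed with cold 50% TCA, stained with 0.4% SRB in 1% acetic acid, solubilised in 10 mM Tris, and read at OD 570/620 nm. IC50 came from non-linear regression.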
# [14] = tested on: HL-60; assay: Induction of apoptosis in human HL60 cells assessed as loss of mitochondrial membrane potential at 30 uM after 24 hrs by rodamine-123 staining-based flow cytometric analysis; format: functional
# [15] = tested on: HCT-15; assay: Growth inhibition of human HCT15 cells at 5 uM after 48 hrs by sulpharhodamine B assay; format: functional; details: HCT-15, 48 h, read-out: GI; in short: as §1
# [16] = tested on: HL-60; assay: Induction of apoptosis in human HL60 cells assessed as increase in […] sub-G0 fraction at 5 uM by propidium iodide staining-based flow cytometric analysis (reference value: 6%); format: functional
# [17] = tested on: HL-60; assay: Induction of apoptosis in human HL60 cells assessed as loss of mitochondrial membrane potential at 1 uM after 24 hrs by rodamine-123 staining-based flow cytometric analysis (reference value: 6%); format: functional
# [18] = tested on: OVCAR-5; assay: Growth inhibition of human OVCAR5 cells at 30 uM after 48 hrs by sulpharhodamine B assay; format: functional; details: OVCAR-5, 48 h, read-out: GI; in short: as §1
# [19] = tested on: THP-1; assay: Growth inhibition of human THP1 cells at 30 uM after 48 hrs by sulpharhodamine B assay; format: functional; details: THP-1, 48 h, read-out: GI; in short: as §2
# [20] = tested on: PC-3; assay: Growth inhibition of human PC3 cells at 20 uM after 48 hrs by sulpharhodamine B assay; format: functional; details: PC-3, 48 h, read-out: GI; in short: as §1
# [21] = tested on: IMR-32; assay: Growth inhibition of human IMR32 cells at 5 uM after 48 hrs by sulpharhodamine B assay; format: functional; details: IMR-32, 48 h, read-out: GI; in short: as §1
# [22] = tested on: A549; assay: Growth inhibition of human A549 cells at 20 uM after 48 hrs by sulpharhodamine B assay; format: functional; details: A549, 48 h, read-out: GI; in short: as §1
# [23] = tested on: HCT-15; assay: Growth inhibition of human HCT15 cells at 20 uM after 48 hrs by sulpharhodamine B assay; format: functional; details: HCT-15, 48 h, read-out: GI; in short: as §1
# [24] = tested on: PC-3; assay: Growth inhibition of human PC3 cells at 30 uM after 48 hrs by sulpharhodamine B assay; format: functional; details: PC-3, 48 h, read-out: GI; in short: as §2
# [25] = tested on: IMR-32; assay: Growth inhibition of human IMR32 cells at 50 uM after 48 hrs by sulpharhodamine B assay; format: functional; details: IMR-32, 48 h, read-out: GI; in short: as §1
# [26] = tested on: PC-3; assay: Growth inhibition of human PC3 cells at 5 uM after 48 hrs by sulpharhodamine B assay; format: functional; details: PC-3, 48 h, read-out: GI; in short: as §2
# [27] = tested on: THP-1; assay: Growth inhibition of human THP1 cells at 5 uM after 48 hrs by sulpharhodamine B assay; format: functional; details: THP-1, 48 h, read-out: GI; in short: as §2
# [28] = tested on: HL-60; assay: Cytotoxicity against human HL60 cells after 48 hrs by MTT assay; format: functional, cell-based; details: for IC50: HL-60, 48 h
# In short: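 Exponentially growing HL-60 cells (1.5×10^4 per well) in 96-well plates were exposed to a range of compound concentrations in DMSO, with vehicle-only controls. MTT (2.5 mg/mL stock) was added for 3–4 h at 37 °C, and formazan was dissolved in DMSO and read at OD 570/620 nm. […] Data are mean ± SD of n = 6 wells from two experiments.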
# [29] = tested on: MCF7; assay: Growth inhibition of human MCF7 cells at 30 uM after 48 hrs by sulpharhodamine B assay; format: functional; details: MCF7, 48 h, read-out: GI; in short: as §1
# [30] = tested on: A549; assay: Growth inhibition of human A549 cells at 50 uM after 48 hrs by sulpharhodamine B assay; format: functional; details: A549, 48 h, read-out: GI; in short: as §1
# [31] = tested on: MCF7; assay: Growth inhibition of human MCF7 cells at 50 uM after 48 hrs by sulpharhodamine B assay; format: functional; details: MCF7, 48 h, read-out: GI; in short: as §1
# [32] = tested on: HL-60; assay: Induction of apoptosis in human HL60 cells assessed as loss of mitochondrial membrane potential at 20 uM after 24 hrs by rodamine-123 staining-based flow cytometric analysis (reference value: 6%); format: functional
# [33] = tested on: MCF7; assay: Cytotoxicity against human MCF7 cells after 48 hrs by sulpharhodamine B assay; format: functional, cell-based; details: MCF7, 48 h; in short: as §3
# [34] = tested on: HL-60; assay: Induction of apoptosis in human HL60 cells assessed as loss of mitochondrial membrane potential at 5 uM after 24 hrs by rodamine-123 staining-based flow cytometric analysis (reference value: 6%); format: functional
# [35] = tested on: HL-60; assay: Induction of apoptosis in human HL60 cells assessed as increase in […] sub-G0 fraction at 20 uM by propidium iodide staining-based flow cytometric analysis (reference value: 6%); format: functional
# [36] = tested on: HEp-2; assay: Cytotoxicity against human Hep2 cells after 48 hrs by sulpharhodamine B assay; format: functional, cell-based; details: HEp-2, 48 h; in short: as §3
SMILES,inhibition of growth at 20 µM [1],inhibition of growth at 5 µM [2],inhibition of growth at 10 µM [3],inhibition of growth at 5 µM [4],inhibition of growth at 30 µM [5],inhibition of growth at 10 µM [6],inhibition of growth at 20 µM [7],inhibition of growth at 10 µM [8],inhibition of growth at 20 µM [9],inhibition of growth at 10 µM [10],Activity [11],inhibition of growth at 5 µM [12],IC50 [13],Activity [14],inhibition of growth at 5 µM [15],Activity [16],Activity [17],inhibition of growth at 30 µM [18],inhibition of growth at 30 µM [19],inhibition of growth at 20 µM [20],further results
COc1ccc(/C=C/[C@](C)(/C=C/c2ccc(O)cc2)CCC=C(C)C)cc1,58%,24%,37%,24%,55%,50%,78%,41%,73%,57%,Dose-dependent effect,20%,22 µM,55.4%,28%,8%,14.4%,50%,60%,58%,inhibition of growth at 5 µM [21]: 13%; inhibition of growth at 20 µM [22]: 69%; inhibition of growth at 20 µM [23]: 61%; inhibition of growth at 30 µM [24]: 50%; inhibition of growth at 50 µM [25]: 69%; inhibition of growth at 5 µM [26]: 23%; inhibition of growth at 5 µM [27]: 53%; Activity [28]: Dose-dependent effect; IC50 [28]: 2000 nM; inhibition of growth at 30 µM [29]: 52%; inhibition of growth at 50 µM [30]: 70%; inhibition of growth at 50 µM [31]: 77%; Activity [32]: 51.4%; IC50 [33]: 23 µM; Activity [34]: 20.6%; Activity [35]: 54%; IC50 [36]: 14 µM
CC1C(C(C)(C)O)CCC1(C)/C=C/c1ccc(O)cc1 (centres undefined),50%,27%,32%,32%,61%,55%,76%,35%,54%,50%,Dose-dependent effect,32%,23 µM,54%,29%,12%,12.4%,55%,68%,57%,inhibition of growth at 5 µM [21]: 46%; inhibition of growth at 20 µM [22]: 53%; inhibition of growth at 20 µM [23]: 63%; inhibition of growth at 30 µM [24]: 62%; inhibition of growth at 50 µM [25]: 85%; inhibition of growth at 5 µM [26]: 24%; inhibition of growth at 5 µM [27]: 54%; Activity [28]: Dose-dependent effect; IC50 [28]: 1800 nM; inhibition of growth at 30 µM [29]: 58%; inhibition of growth at 50 µM [30]: 76%; inhibition of growth at 50 µM [31]: 79%; Activity [32]: 49.1%; IC50 [33]: 22 µM; Activity [34]: 17.9%; Activity [35]: 48%; IC50 [36]: 19 µM
